Experiment [1] concerns U2OS HIF1a-GFP, nuclear intensity imaging. Put plainly: HIF1a nuclear accumulation inducers, dose response, imaging, U2OS HIF1a-GFP, high content, dry powder (AID 488820). The method in brief: (§1)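 Material – U2OS cells with GFP-HIF1alpha · Amount – 2,000 cells/well · Buffer or medium – culture medium lacking phenol red · Dosing – Eight-point threefold dilution series, delivered by pin transfer · Schedule – 24 h compound exposure at 37 °C · Repeats – duplicate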

Experiment in experiment [2]: as above
The settings on record: U2OS HIF1a-GFP, nuclear intensity imaging; at 38 µM (top of the series). The method in brief:
as §1

Active and inactive are the calls of the source.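 Rule for the calls: active = compounds raising nuclear GFP-tagged hypoxia factor signal, with fitted half-maximal dose at or below the top valid dose; inconclusive = flat response of 30 to 70% activation, or poor curve fit; inactive = the rest, including opposite-direction effects.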

Take `Cc1ccc(Nc2nc(-c3ccccn3)nnc2-c2ccccc2)cn1`: the AC50 in experiment [1] is 7.08 µM.

Regarding `c1ccc(-c2nnc(Nc3nc(-c4ccccn4)nnc3-c3ccccc3)s2)cc1`, the half-maximal activity concentration (AC50) in experiment [1] is 7.41 µM.

Turning to `O=C(Nc1cnc2ccccc2c1)c1cc(-c2ccccc2)on1`, in experiment [2], the activation is 5.39% (inactive).

In the case of `c1ccc(-c2nnc(-c3ccccn3)nc2N2CCN(c3ccncc3)CC2)cc1`, the AC50 in experiment [1] is 2.68 µM.

In the case of `Cn1c(-c2ccccc2)cnc1Nc1nc(-c2ccccn2)nnc1-c1ccccc1`, in experiment [1], the half-maximal activity concentration (AC50) was 4.31 µM.

`Cc1ccccc1CNc1nc(-c2ccccn2)nnc1-c1ccccc1`: the AC50 in experiment [1] is 2.73 µM.

In the case of `O=C(c1cc(-c2ccccc2)on1)N1CCC(CO)CC1`, the activation in experiment [2] is -4.8% (inactive).

Take `O=C(NCCCO)c1cc(-c2ccccc2)on1`: the AC50 in experiment [1] was 6.09 µM.

Consider `O=C(Nc1ncc(-c2ccccc2)o1)c1cc(-c2ccccc2)on1`, for which, in experiment [2], the activation was 7.7% (inactive).

For the molecule `O=C(NC1CCc2ccccc2C1)c1cc(-c2ccccc2)on1` (stereo not drawn), the activation in experiment [2] is 30.1% (inactive).

For the molecule `O=C(Nc1cn2ccccc2n1)c1cc(-c2ccccc2)on1`, in experiment [2], the activation was 1.49% (inactive).

For `Cc1ccc(CNc2nc(-c3ccccn3)nnc2-c2ccccc2)cc1`, the half-maximal activity concentration (AC50) in experiment [1] is 1.1 µM.

`Cc1ccccc1CNC(=O)c1cc(-c2ccccc2)on1`: in experiment [2], the activation was 23% (inactive).

Regarding `O=C(NCCCn1ccnc1)c1cc(-c2ccccc2)on1`, the AC50 in experiment [1] was 8.03 µM.

As to `O=C(NCc1ccccc1)c1cc(-c2ccccc2)on1`, the activation in experiment [2] was 15.8% (inactive).

Regarding `O=C(c1cc(-c2ccccc2)on1)N1CCC(N2CCOCC2)CC1`, the activation in experiment [2] is 14.1% (inactive).

Consider `O=C(Nc1nc2ccccc2s1)c1cc(-c2ccccc2)on1`, for which the activation in experiment [2] was 12.2% (inactive).

As for `Cc1cccc(NC(=O)c2cc(-c3ccccc3)on2)n1`, in experiment [2], the activation is 9.15% (inactive).

On to `Cn1c(NC(=O)c2cc(-c3ccccc3)on2)nc2ccccc21`, for which, in experiment [2], the activation was -0.56% (inactive).

Take `O=C(NCC1CC1)c1cc(-c2ccccc2)on1`: the AC50 in experiment [1] is 16.1 µM.

For the molecule `O=C(NCCCN1CCOCC1)c1cc(-c2ccccc2)on1`, the AC50 in experiment [1] was 18.1 µM.

Turning to `c1ccc(-c2nnc(-c3ccccn3)nc2Nc2nc3ccccc3s2)cc1`, the AC50 in experiment [1] was 5.32 µM.

Turning to `c1ccc(-c2nnc(-c3ccccn3)nc2NCC2CCCCC2)cc1`, the AC50 in experiment [1] is 0.882 µM.

As to `c1ccc(-c2nnc(-c3ccccn3)nc2Nc2cnc3ccccc3n2)cc1`, in experiment [1], the AC50 was 5.59 µM.

Consider `c1ccc(-c2nnc(-c3ccccn3)nc2NCCCN2CCOCC2)cc1`, for which the AC50 in experiment [1] was 2.42 µM.

On to `Cn1c(-c2ccccc2)cnc1NC(=O)c1cc(-c2ccccc2)on1`, for which the activation in experiment [2] was -4.96% (inactive).

As to `CN1CCN(C(=O)c2cc(-c3ccccc3)on2)CC1`, in experiment [2], the activation was 3.08% (inactive).

As to `O=C(c1cc(-c2ccccc2)on1)N1CCC(N2CCCC2)CC1`, the activation in experiment [2] is 12.8% (inactive).

As to `c1ccc(-c2nnc(-c3ccccn3)nc2NCCN2CCOCC2)cc1`, the AC50 in experiment [1] is 5.41 µM.

As to `c1ccc(-c2nnc(-c3ccccn3)nc2NCC2CC2)cc1`, in experiment [1], the concentration at half-maximal activity (AC50) was 3.37 µM.

As for `O=C(NCC1CCCCC1)c1cc(-c2ccccc2)on1`, in experiment [2], the activation is 18.3% (inactive).

With `O=C(NCCCCO)c1cc(-c2ccccc2)on1`, the AC50 in experiment [1] is 2.1 µM.

In the case of `CN(C)c1nc(-c2ccccn2)nnc1-c1ccccc1`, the AC50 in experiment [1] was 2.94 µM.

With `O=C(NCCN1CCOCC1)c1cc(-c2ccccc2)on1`, the AC50 in experiment [1] was 6.66 µM.

For the molecule `O=C(Nc1ccc2ccccc2n1)c1cc(-c2ccccc2)on1`, the activation in experiment [2] is -3.83% (inactive).

Regarding `O=C(NCCN1CCCCC1)c1cc(-c2ccccc2)on1`, the activation in experiment [2] is 31.8% (inactive).

As for `C=CCNc1nc(-c2ccccn2)nnc1-c1ccccc1`, in experiment [1], the concentration at half-maximal activity (AC50) is 2.7 µM.

On to `O=C(Nc1nnc(-c2ccccc2)s1)c1cc(-c2ccccc2)on1`, for which the activation in experiment [2] was -0.482% (inactive).

With `O=C(NC1Cc2ccccc2C1)c1cc(-c2ccccc2)on1`, the activation in experiment [2] was 6.89% (inactive).

As for `CC(C)(C)CCNC(=O)c1cc(-c2ccccc2)on1`, the activation in experiment [2] was 17.6% (inactive).

Regarding `Cc1cccc(Nc2nc(-c3ccccn3)nnc2-c2ccccc2)n1`, the AC50 in experiment [1] is 2.98 µM.

With `CC(C)(C)CCNc1nc(-c2ccccn2)nnc1-c1ccccc1`, in experiment [1], the AC50 was 3.27 µM.

Consider `Cc1ccc(CNC(=O)c2cc(-c3ccccc3)on2)cc1`, for which the activation in experiment [2] is 12.8% (inactive).

On to `c1ccc(CNc2nc(-c3ccccn3)nnc2-c2ccccc2)cc1`, for which the AC50 in experiment [1] is 3.08 µM.

`Cc1ccc(NC(=O)c2cc(-c3ccccc3)on2)cn1`: the activation in experiment [2] was 25.1% (inactive).

In the case of `c1ccc(-c2cnc(Nc3nc(-c4ccccn4)nnc3-c3ccccc3)s2)cc1`, the AC50 in experiment [1] is 17.7 µM.

`CN1CCN(c2nc(-c3ccccn3)nnc2-c2ccccc2)CC1`: the AC50 in experiment [1] is 5.11 µM.

Take `O=C(c1cc(-c2ccccc2)on1)N1CCc2cccnc21`: the activation in experiment [2] is -2.04% (inactive).

With `O=C(c1cc(-c2ccccc2)on1)N1CCN(c2ccncc2)CC1`, the activation in experiment [2] is 31% (inactive).

For `Cc1cccc(CNc2nc(-c3ccccn3)nnc2-c2ccccc2)c1`, the AC50 in experiment [1] is 0.621 µM.

As to `c1ccc(-c2nnc(-c3ccccn3)nc2N2CCC(N3CCOCC3)CC2)cc1`, the concentration at half-maximal activity (AC50) in experiment [1] is 6.51 µM.

For the molecule `c1ccc(-c2csc(Nc3nc(-c4ccccn4)nnc3-c3ccccc3)n2)cc1`, the concentration at half-maximal activity (AC50) in experiment [1] is 10.1 µM.

For the molecule `OCCCNc1nc(-c2ccccn2)nnc1-c1ccccc1`, the AC50 in experiment [1] was 5.73 µM.

In the case of `Cc1cccc(CNC(=O)c2cc(-c3ccccc3)on2)c1`, the activation in experiment [2] is 11.8% (inactive).

As for `O=C(Nc1nc(-c2ccccc2)cs1)c1cc(-c2ccccc2)on1`, the activation in experiment [2] was 4.03% (inactive).

Regarding `O=C(Nc1ncc2ccccc2n1)c1cc(-c2ccccc2)on1`, the activation in experiment [2] was 1.57% (inactive).

Take `CCCCNC(=O)c1cc(-c2ccccc2)on1`: in experiment [1], the AC50 is 6.16 µM.

Consider `CN(C)CCNC(=O)c1cc(-c2ccccc2)on1`, for which the activation in experiment [2] is 6.65% (inactive).

What is called AC50 is the midpoint of the concentration-response curve, whichever way the signal moves.

The values are drawn from PubChem BioAssay AID488820 (Broad Institute, 2010).
